Assay results from ChEMBL document CHEMBL6121061, “Metabolomics-Guided Discovery of Bipolarolides H-O, New Ophiobolin-Type Sesterterpenes with Antibacterial Activity from the Marine-Derived Fungus Uzbekistanica storfjordensis sp. nov” (2025).
Converted amounts (≈) assume the structure as drawn. The source made the active and inactive calls. No cut-off for these calls is given here.

Tests used:
[1] = test system: Enterococcus faecalis; experiment: Antibacterial activity against Enterococcus faecalis ATCC 29122 assessed as inhibition of bacterial growth at 100 uM by broth microdilution method; assay type: functional, organism-based
Procedure, shortened: (§1)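 Broth microdilution per EUCAST, run in duplicate, for two independent experiments. Pure compounds came from 10 mM stocks in 20% DMSO, diluted with water, and were tested at a final 100 μM for growth inhibition. Controls were gentamycin at 0.03–32 μg/mL (positive) and 0.25% DMSO with growth medium (negative).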

[2] = test system: Staphylococcus aureus; experiment: Antibacterial activity against Staphylococcus aureus ATCC 25923 assessed as inhibition of bacterial growth at 100 uM by broth microdilution method; assay type: functional, organism-based; procedure, shortened: as §1
[3] = test system: Escherichia coli; experiment: Antibacterial activity against Escherichia coli ATCC 25922 assessed as inhibition of bacterial growth at 100 uM by broth microdilution method; assay type: functional, organism-based; procedure, shortened: as §1
[4] = test system: Pseudomonas aeruginosa; experiment: Antibacterial activity against Pseudomonas aeruginosa ATCC 27853 assessed as inhibition of bacterial growth at 100 uM by broth microdilution method; assay type: functional, organism-based; procedure, shortened: as §1
[5] = test system: Streptococcus agalactiae; experiment: Antibacterial activity against Streptococcus agalactiae ATCC 12386 by broth microdilution method; assay type: functional
Procedure, shortened: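 MIC was found by EUCAST broth microdilution in duplicate over 12.5–125 μM, using compounds from 10 mM stocks in 20% DMSO diluted in water. OD600 was plotted as a concentration-effect curve, and MIC was taken as the concentration giving an OD600 of 0.05. Gentamycin at 0.03–32 μg/mL served as the positive control.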

[6] = test system: Streptococcus agalactiae; experiment: Antibacterial activity against Streptococcus agalactiae ATCC 12386 assessed as inhibition of bacterial growth at 100 uM by broth microdilution method; assay type: functional, organism-based; procedure, shortened: as §1
[7] = test system: Streptococcus agalactiae; experiment: Antibacterial activity against Streptococcus agalactiae ATCC 12386 assessed as inhibition of bacterial growth at 100 uM by broth microdilution method

| SMILES | Activity [1] | Activity [2] | Activity [3] | Activity [4] | Activity [5] | Activity [6] | MIC [5] | Activity [7] |
| --- | --- | --- | --- | --- | --- | --- | --- | --- |
| C/C(=C\CC[C@H](C)[C@H]1CC[C@]2(C)C[C@H]3C4=C(CC[C@@H]12)C(=O)N(CCO)[C@@H]4C[C@@]3(C)O)C(=O)O | inactive | inactive | inactive | inactive | inactive | – | – | – |
| CC(C)=CCC[C@H](C)[C@H]1CC[C@]2(C)C[C@H]3[C@@H]4[C@H](CC[C@@H]12)C(=O)N1CCOC41C[C@@]3(C)O (stereo partly specified) | inactive | inactive | inactive | inactive | inactive | – | – | – |
| CC(CO)CCC[C@H](C)[C@H]1CC[C@]2(C)C[C@H]3C4=C(CC[C@@H]12)C(=O)N(CCO)[C@@H]4C[C@@]3(C)O (stereo partly specified) | inactive | inactive | inactive | inactive | inactive | – | – | – |
| C/C(=C\CC[C@H](C)[C@H]1CC[C@]2(C)C[C@H]3C4=C(CC[C@@H]12)C(=O)N(CCO)[C@@H]4C[C@@]3(C)O)CO | inactive | inactive | inactive | inactive | inactive | – | – | – |
| CC(C)=C/C=C\[C@H](C)[C@H]1CC[C@]2(C)C[C@H]3C4=C(CC[C@@H]12)C(=O)N(CCO)[C@@H]4C[C@@]3(C)O | inactive | inactive | inactive | inactive | – | Active | 66 µM (≈ 28.2 µg/mL) | Active |
| CNC(C)[C@@H]1CC[C@@H](N)[C@@H](O[C@H]2[C@H](O)[C@@H](O[C@H]3OC[C@](C)(O)[C@H](NC)[C@H]3O)[C@H](N)C[C@@H]2N)O1.CN[C@@H]1[C@@H](O)[C@@H](O[C@@H]2[C@@H](O)[C@H](O[C@H]3O[C@H](C(C)N)CC[C@H]3N)[C@@H](N)C[C@H]2N)OC[C@]1(C)O.CN[C@@H]1[C@@H](O)[C@@H](O[C@@H]2[C@@H](O)[C@H](O[C@H]3O[C@H](CN)CC[C@H]3N)[C@@H](N)C[C@H]2N)OC[C@]1(C)O (stereo partly specified) | – | – | – | – | – | – | 3 µM | – |
| CC(CCC[C@H](C)[C@H]1CC[C@]2(C)C[C@H]3C4=C(CC[C@@H]12)C(=O)N(CCO)[C@@H]4C[C@@]3(C)O)COC=O (stereo partly specified) | inactive | inactive | inactive | inactive | – | Active | 86 µM (≈ 40.9 µg/mL) | Active |
| CC(CCC[C@H](C)[C@H]1CC[C@]2(C)C[C@H]3C4=C(CC[C@@H]12)C(=O)N(CCO)[C@@H]4C[C@@]3(C)O)C(=O)O (stereo partly specified) | inactive | inactive | inactive | inactive | inactive | – | – | – |
| CC(C)=CCC[C@H](C)[C@H]1CC[C@]2(C)C[C@H]3C4=C(CC[C@@H]12)C(=O)N(CCO)[C@@H]4C[C@@]3(C)O | inactive | inactive | inactive | inactive | – | Active | 64 µM (≈ 27.5 µg/mL) | – |
